The values below come from ChEMBL document CHEMBL4414559, “Proanthocyanidin Dimers and Trimers from Vitis vinifera Provide Diverse Structural Motifs for the Evaluation of Dentin Biomodification” (J Nat Prod, 2019).

The test system of data set [1] is Hathewaya histolytica. Briefly: Inhibition of Clostridium histolyticum collagenase-induced degradation of human molar dentin assessed as reduction in at 3.5 mg after 1 hr followed by collagenase treatment and measured after 24 hrs relative to control. The method in brief:
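Resistance to proteolytic biodegradation is measured gravimetrically as percent mass gain or loss of the dentin. This avoids colorimetric, fluorescence or UV detection.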

In data set [2] the test system is Dentine. Briefly: Induction of modification in human molar dentin assessed as sum of percentage of apparent modulus elasticity and percentage of collagen remaining after […] at 3.5 mg. Format: functional, tissue-based.
Data set [3] has as its system Dentine. Briefly: Induction of elasticity in human molar dentin assessed as fold change at 3.5 mg after 1 hr by flexural assay relative to untreated control. In kind it is functional.
Data set [4] in a line: Stability in human molar dentin at 3.5 mg after 1 hr by flexural assay. As to conditions: in vitro. Format: ADME, tissue-based, Dentine.
For data set [5], the system named is Dentine. Briefly: Induction of elasticity in human molar dentin at 3.5 mg after 1 hr by flexural assay. In kind it is functional, tissue-based. In outline:
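Read-out is modulus of elasticity (MPa), measured mechanically on the dentin. This avoids colorimetric, fluorescence or UV detection.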

Calls of active or inactive are those of the source. The rule behind the calls is not given here.

One may read the inhibition as the change of the read-out against control, counted positive when it falls. `Oc1cc(O)c2c(c1)O[C@H](c1ccc(O)c(O)c1)[C@H](O)[C@H]2c1c(O)cc(O)c2c1O[C@H](c1ccc(O)c(O)c1)[C@H](O)[C@H]2c1c(O)cc(O)c2c1O[C@@H](c1ccc(O)c(O)c1)[C@H](O)C2`: the inhibition in data set [1] lay within 70 to 80%. Moreover, the result in data set [2] was Active. In data set [3], the “fold change (FC)” value stood at 5.5. Further, the Stability entry in data set [4] is given as “Stable”.

Consider `Oc1cc(O)c2c(c1)O[C@H](c1ccc(O)c(O)c1)[C@H](O)[C@H]2c1c(O)cc(O)c2c1O[C@H](c1ccc(O)c(O)c1)[C@H](O)[C@H]2c1c(O)cc(O)c2c1O[C@H](c1ccc(O)c(O)c1)[C@@H](O)C2`, for which, in data set [1], the inhibition fell in the range of 70 to 80%. In addition, the result in data set [2] was Active. Further, the “fold change (FC)” value in data set [3] was determined as 5. For the same molecule, in data set [4], the Stability result is on record as “Stable”.

With `Oc1cc(O)c2c(c1)O[C@H](c1ccc(O)c(O)c1)[C@H](O)[C@H]2c1c(O)cc(O)c2c1O[C@@H](c1ccc(O)c(O)c1)[C@H](O)C2`, the result in data set [5] was inactive. Moreover, the Stability entry in data set [4] is reported as “Stable”.

`Oc1cc(O)c2c(c1)O[C@@H](c1ccc(O)c(O)c1)[C@H](O)[C@H]2c1c(O)cc(O)c2c1O[C@H](c1ccc(O)c(O)c1)[C@H](O)C2`: in data set [2], the outcome was Active. In addition, the outcome in data set [5] was inactive. Moreover, the Stability result in data set [4] is “Stable”.

In the case of `Oc1cc(O)c2c(c1)O[C@H](c1ccc(O)c(O)c1)[C@@H](O)[C@@H]2c1c(O)cc(O)c2c1O[C@H](c1ccc(O)c(O)c1)[C@@H](O)C2`, the result in data set [5] was inactive. Also, in data set [4], the Stability result was “Stable”.

Regarding `Oc1cc(O)c2c(c1)O[C@@H](c1ccc(O)c(O)c1)[C@H](O)[C@H]2c1c(O)cc(O)c2c1O[C@H](c1ccc(O)c(O)c1)[C@@H](O)C2`, in data set [2], the outcome was Active. Further, the outcome in data set [5] was inactive. The Stability entry in data set [4] was “Stable”.

For `Oc1cc(O)c2c(c1)O[C@H](c1ccc(O)c(O)c1)[C@H](O)[C@H]2c1c(O)cc(O)c2c1O[C@H](c1ccc(O)c(O)c1)[C@@H](O)C2` [PROCYANIDIN B1], the outcome in data set [5] was inactive. For the same molecule, the Stability entry in data set [4] is “Stable”.

In the case of `Oc1cc(O)c2c(c1)O[C@H](c1ccc(O)c(O)c1)[C@H](O)[C@H]2c1c(O)cc(O)c2c1O[C@H](c1ccc(O)c(O)c1)[C@H](O)C2` [PROCYANIDIN B2], the result in data set [2] was Active. Also, in data set [5], the outcome was inactive. In data set [4], the Stability entry was “Stable”.

Regarding `Oc1cc(O)c2c(c1)O[C@H](c1ccc(O)c(O)c1)[C@H](O)[C@H]2c1c(O)cc(O)c2c1O[C@@H](c1ccc(O)c(O)c1)[C@@H](O)C2`, in data set [2], the result was Active. In data set [5], the result was inactive. Moreover, in data set [4], the Stability entry is on record as “Stable”.
